Values after ≈ are worked out from the molar mass of the structure shown.
Experiments:
Format in all cases: functional
[1] = tested on: Mycobacterium tuberculosis; assay: Antimycobacterial activity against streptomycin and isoniazid-resistant Mycobacterium tuberculosis CIBIN 675 isolates
How it was run: (§1)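 Modified microplate Alamar Blue assay (MABA). Inoculum came from a log-phase culture matched to McFarland 1, diluted 1:50 in Middlebrook 7H9 to 6 × 10^6 CFU/mL, and prepared just before inoculation.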

[2] = tested on: Mycobacterium tuberculosis; assay: Antimycobacterial activity against streptomycin, isoniazid, rifampicin, pyrazinamide-resistant Mycobacterium tuberculosis CIBIN 234 isolates; how it was run: as §1
[3] = tested on: Mycobacterium tuberculosis; assay: Antimycobacterial activity against streptomycin, isoniazid, ethambutol-resistant Mycobacterium tuberculosis CIBIN 112 isolates; how it was run: as §1

| SMILES | MIC [1] | MIC [2] [µM] | MIC [3] [µM] |
| --- | --- | --- | --- |
| Cc1nnc(-c2ccncc2)o1 | 49.7 µM | 49.7 (≈ 8.01 µg/mL) | 49.7 (≈ 8.01 µg/mL) |
| ClCc1nnc(-c2ccncc2)o1 | 41 µM | 41 (≈ 8.03 µg/mL) | 41 (≈ 8.03 µg/mL) |
| CCCCCCCCCCCCCCCc1nnc(-c2ccncc2)o1 | 11.2 µM | 22.4 (≈ 8 µg/mL) | 2.8 (≈ 1 µg/mL) |
| c1cc(-c2nnc(-c3ccncc3)o2)ccn1 | 35.7 µM | 35.7 (≈ 8.01 µg/mL) | 35.7 (≈ 8.01 µg/mL) |
| CCCCCCCCCCCCCCCCCc1nnc(-c2ccncc2)o1 | 10.4 µM | 20.8 (≈ 8 µg/mL) | 2.59 (≈ 0.999 µg/mL) |
| O=[N+]([O-])c1ccc(-c2nnc(-c3ccncc3)o2)cc1 | 29.9 µM | 29.9 (≈ 8.01 µg/mL) | 29.9 (≈ 8.01 µg/mL) |
| O=[N+]([O-])c1cc(-c2nnc(-c3ccncc3)o2)cc([N+](=O)[O-])c1 | 25.5 µM | 25.5 (≈ 8 µg/mL) | 12.8 (≈ 4 µg/mL) |
| CN(C)c1ccc(-c2nnc(-c3ccncc3)o2)cc1 | 30 µM | 30 (≈ 8 µg/mL) | 30 (≈ 8 µg/mL) |
| FC(F)(F)c1nnc(-c2ccncc2)o1 | 37.2 µM | 37.2 (≈ 8.01 µg/mL) | 37.2 (≈ 8.01 µg/mL) |
| O=[N+]([O-])c1ccccc1-c1nnc(-c2ccncc2)o1 | 29.9 µM | 29.9 (≈ 8.01 µg/mL) | 29.9 (≈ 8.01 µg/mL) |
| COc1cc(-c2nnc(-c3ccncc3)o2)cc(OC)c1OC | 28.2 µM | 28.2 (≈ 8.85 µg/mL) | 14.1 (≈ 4.42 µg/mL) |
| c1ccc(-c2nnc(-c3ccncc3)o2)cc1 | 35.9 µg/mL | 35.9 (≈ 8.01 µg/mL) | 35.9 (≈ 8.01 µg/mL) |
| CN[C@@H]1[C@H](O[C@H]2[C@H](O[C@H]3[C@H](O)[C@@H](O)[C@H](N=C(N)N)[C@@H](O)[C@@H]3N=C(N)N)O[C@@H](C)[C@]2(O)C=O)O[C@@H](CO)[C@H](O)[C@H]1O (stereo in doubt) [STREPTOMYCIN] | 6.87 µM | 55 (≈ 32 µg/mL) | 55 (≈ 32 µg/mL) |
| CC[C@@H](CO)NCCN[C@@H](CC)CO [ETHAMBUTOL] |  |  | 78.3 (≈ 16 µg/mL) |
| NNC(=O)c1ccncc1 [ISONIAZID] | 29.2 µM | 58.4 (≈ 8.01 µg/mL) | 29.2 (≈ 4 µg/mL) |
| CO[C@H]1/C=C/O[C@@]2(C)Oc3c(C)c(O)c4c(O)c(c(/C=N/N5CCN(C)CC5)c(O)c4c3C2=O)NC(=O)/C(C)=C\C=C\[C@H](C)[C@H](O)[C@@H](C)[C@@H](O)[C@@H](C)[C@H](OC(C)=O)[C@@H]1C [RIFAMPIN] | 0.94 µM | 122 (≈ 100 µg/mL) | 3.79 (≈ 3.12 µg/mL) |

From ChEMBL document CHEMBL1143736, “Synthesis and antimycobacterial activity of 4-(5-substituted-1,3,4-oxadiazol-2-yl)pyridines” (Bioorg Med Chem, 2007)
